For 19 compounds, IC50 and Activity results are on record in ChEMBL document CHEMBL1138439, “Synthesis and structure-activity relationship of novel diarylpyrazole imide analogues as CB1 cannabinoid receptor ligands” (Bioorg Med Chem, 2009).

In test [1] the target is Cannabinoid receptor 1 (Rattus norvegicus, UniProt P20272). Description: Displacement of [3H]CP-55940 from CB1R in Sprague-Dawley rat cerebellar membrane. Details: species or system Cerebellum. On the technique in general: Displacement assays read how much labelled ligand stays bound in the presence of the test substance.
The test system of test [2] is Mus musculus. Description: Reduction in body weight of diet induced obese C57BL/6J mouse at 10 mL/kg, po for 14 days. It counts as functional. Details: scale not given: the % may be the effect or the level left. The method, boiled down: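 Body weight change (g) from start was tracked daily over days 0–14 and compared with a vehicle-treated control group.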

Usually IC50 stands for the midpoint of a concentration-inhibition curve.

Chain of Cannabinoid receptor 1 (P20272 whole entry): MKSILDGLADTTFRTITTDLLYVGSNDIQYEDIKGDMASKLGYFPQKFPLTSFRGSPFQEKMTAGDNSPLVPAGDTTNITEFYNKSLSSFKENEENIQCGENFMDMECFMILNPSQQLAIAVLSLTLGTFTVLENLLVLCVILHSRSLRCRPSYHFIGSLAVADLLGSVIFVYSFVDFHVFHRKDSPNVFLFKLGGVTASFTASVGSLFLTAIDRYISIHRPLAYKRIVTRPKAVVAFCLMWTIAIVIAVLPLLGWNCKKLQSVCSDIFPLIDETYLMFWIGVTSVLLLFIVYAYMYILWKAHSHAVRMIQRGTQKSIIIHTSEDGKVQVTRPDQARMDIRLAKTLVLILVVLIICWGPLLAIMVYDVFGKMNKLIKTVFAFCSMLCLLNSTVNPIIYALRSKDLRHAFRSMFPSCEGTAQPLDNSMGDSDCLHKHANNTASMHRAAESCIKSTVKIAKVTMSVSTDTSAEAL

As to `Cc1c(C(=O)NS(=O)(=O)c2ccccc2)nn(-c2ccc(Cl)cc2Cl)c1-c1ccc(Cl)cc1`, in test [1] (read-out: IC50), the IC50 was found to be 3640 nM.
For the compound `Cc1c(C(=O)NS(=O)(=O)c2ccc(F)cc2)nn(-c2ccc(Cl)cc2Cl)c1-c1ccc(Cl)cc1`, in test [1] (read-out: IC50), the IC50 worked out at 1200 nM.
The same measure, in the same setting: with `Cc1ccc(S(=O)(=O)NC(=O)c2nn(-c3ccc(Cl)cc3Cl)c(-c3ccc(Cl)cc3)c2C)cc1` the figure was > 10000 nM; with `CCCCS(=O)(=O)NC(=O)c1nn(-c2ccc(Cl)cc2Cl)c(-c2ccc(Cl)cc2)c1C`, > 10000 nM.
The same measure, in the same setting: in the case of `Cc1c(C(=O)NS(=O)(=O)c2cccc(F)c2)nn(-c2ccc(Cl)cc2Cl)c1-c1ccc(Cl)cc1` it was > 10000 nM.
For the compound `Cc1c(C(=O)NS(=O)(=O)c2cccc(Cl)c2)nn(-c2ccc(Cl)cc2Cl)c1-c1ccc(Cl)cc1`, in test [1] (read-out: IC50), the IC50 amounted to 1200 nM.
Consider `Cc1c(C(=O)NC(=O)NCC2CCCCC2)nn(-c2ccc(Cl)cc2Cl)c1-c1ccc(Cl)cc1`, for which the IC50 result in test [1] was “ND(Insoluble)”.
Regarding `CCCC(CCC)C(=O)N(C)C(=O)c1nn(-c2ccc(Cl)cc2Cl)c(-c2ccc(Cl)cc2)c1C`, the IC50 in test [1] (read-out: IC50) came to 247 nM.
Take `Cc1c(C(=O)NC(=O)NC(C)(C)C)nn(-c2ccc(Cl)cc2Cl)c1-c1ccc(Cl)cc1`: in test [1], the IC50 entry was “ND(Insoluble)”.
In the case of `Cc1c(C(=O)NS(=O)(=O)C(C)C)nn(-c2ccc(Cl)cc2Cl)c1-c1ccc(Cl)cc1`, the IC50 in test [1] (read-out: IC50) was > 10000 nM.
With `CCCS(=O)(=O)NC(=O)c1nn(-c2ccc(Cl)cc2Cl)c(-c2ccc(Cl)cc2)c1C`, the IC50 in test [1] (read-out: IC50) is > 10000 nM.
Take `Cc1c(C(=O)N(C)C(=O)C2CCCCC2)nn(-c2ccc(Cl)cc2Cl)c1-c1ccc(Cl)cc1`: the IC50 in test [1] (read-out: IC50) stood at 167 nM.
In the case of `Cc1c(C(=O)N(C)C(=O)C(C)(C)C)nn(-c2ccc(Cl)cc2Cl)c1-c1ccc(Cl)cc1`, the IC50 in test [1] (read-out: IC50) was found to be 220 nM.
`Cc1c(C(=O)NS(=O)(=O)c2ccc(Cl)cc2)nn(-c2ccc(Cl)cc2Cl)c1-c1ccc(Cl)cc1`: the IC50 in test [1] (read-out: IC50) was > 10000 nM.
Take `CCC(C)(C)C(=O)N(C)C(=O)c1nn(-c2ccc(Cl)cc2Cl)c(-c2ccc(Cl)cc2)c1C`: the IC50 in test [1] (read-out: IC50) turned out to be 227 nM.
Consider `CCC(CC)C(=O)N(C)C(=O)c1nn(-c2ccc(Cl)cc2Cl)c(-c2ccc(Cl)cc2)c1C`, for which the IC50 in test [1] (read-out: IC50) is 265 nM.
In test [2], `Cc1c(C(=O)NN2CCCCC2)nn(-c2ccc(Cl)cc2Cl)c1-c1ccc(Cl)cc1` [RIMONABANT] displayed an Activity of 11.5%.
Compound `Cc1c(C(=O)NC(=O)C(C)(C)C)nn(-c2ccc(Cl)cc2Cl)c1-c1ccc(Cl)cc1` had an Activity in test [2] of 2.2%.
For `Cc1c(C(=O)NS(=O)(=O)Cc2ccccc2)nn(-c2ccc(Cl)cc2Cl)c1-c1ccc(Cl)cc1`, the IC50 in test [1] (read-out: IC50) was > 10000 nM.
